Data as given in ChEMBL document CHEMBL4346701, “Synthesis and biological evaluation of tryptophan-derived rhodanine derivatives as PTP1B inhibitors and anti-bacterial agents” (Eur J Med Chem, 2019).
≈ marks a conversion by molar mass, not a printed value.

What was measured:
[1] = tested on: Staphylococcus aureus; test: Antibacterial activity against Quinolone-resistant Staphylococcus aureus CCARM 3519 assessed as reduction in bacterial cell growth incubated for 24 hrs by ELISA; assay type: functional; conditions: CCARM 3519, 24 h
How it was run: (§1)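 MICs determined by serial dilution in 96-well microtiter plates. The strain panel included Gram-positive S. aureus strains and multidrug-resistant clinical isolates. Gatifloxacin, moxifloxacin, norfloxacin and oxacillin served as antibacterial positive controls.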

[2] = tested on: Staphylococcus aureus; test: Antibacterial activity against Methicillin-resistant Staphylococcus aureus CCARM 3506 assessed as reduction in bacterial cell growth incubated for 24 hrs by ELISA; assay type: functional; conditions: CCARM 3506, 24 h; how it was run: as §1
[3] = tested on: Staphylococcus aureus; test: Antibacterial activity against Quinolone-resistant Staphylococcus aureus CCARM 3505 assessed as reduction in bacterial cell growth incubated for 24 hrs by ELISA; assay type: functional; conditions: CCARM 3505, 24 h; how it was run: as §1
[4] = tested on: Pseudomonas aeruginosa; test: Antibacterial activity against Pseudomonas aeruginosa 2742 assessed as reduction in bacterial cell growth incubated for 24 hrs by ELISA; assay type: functional; conditions: Pseudomonas aeruginosa, 2742, 24 h
How it was run: (§2)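 MIC determined by serial dilution in 96-well microtiter plates. Strains used were E. coli 1924 and P. aeruginosa 2742 (Gram-negative), S. mutans 3289 (Gram-positive) and the fungus C. albicans 7535. Gatifloxacin, moxifloxacin, norfloxacin and oxacillin served as antibacterial reference agents, and fluconazole as the antifungal reference.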

[5] = tested on: Streptococcus mutans; test: Antibacterial activity against Streptococcus mutans KCTC3289 assessed as reduction in bacterial cell growth incubated for 24 hrs by ELISA; assay type: functional; conditions: KCTC3289, 24 h; how it was run: as §2
[6] = tested on: Escherichia coli; test: Antibacterial activity against Escherichia coli 1924 assessed as reduction in bacterial cell growth incubated for 24 hrs by ELISA; assay type: functional; conditions: Escherichia coli, 1924, 24 h; how it was run: as §2
[7] = tested on: Candida albicans; test: Antifungal activity against Candida albicans 7535 assessed as reduction in bacterial cell growth incubated for 24 hrs by ELISA; assay type: functional; conditions: Candida albicans, 7535, 24 h; how it was run: as §2
[8] = tested on: Staphylococcus aureus; test: Antibacterial activity against Methicillin-resistant Staphylococcus aureus CCARM 3167 assessed as reduction in bacterial cell growth incubated for 24 hrs by ELISA; assay type: functional; conditions: CCARM 3167, 24 h; how it was run: as §1
[9] = molecular target: T1, Tyrosine-protein phosphatase non-receptor type 1 (Homo sapiens, UniProt P18031); test: Inhibition of human recombinant GST-tagged PTP1B expressed in Escherichia coli BL21 (DE3) using pNPP as substrate measured for 2 mins by colorimetric analysis
T1 sequence (P18031 whole entry): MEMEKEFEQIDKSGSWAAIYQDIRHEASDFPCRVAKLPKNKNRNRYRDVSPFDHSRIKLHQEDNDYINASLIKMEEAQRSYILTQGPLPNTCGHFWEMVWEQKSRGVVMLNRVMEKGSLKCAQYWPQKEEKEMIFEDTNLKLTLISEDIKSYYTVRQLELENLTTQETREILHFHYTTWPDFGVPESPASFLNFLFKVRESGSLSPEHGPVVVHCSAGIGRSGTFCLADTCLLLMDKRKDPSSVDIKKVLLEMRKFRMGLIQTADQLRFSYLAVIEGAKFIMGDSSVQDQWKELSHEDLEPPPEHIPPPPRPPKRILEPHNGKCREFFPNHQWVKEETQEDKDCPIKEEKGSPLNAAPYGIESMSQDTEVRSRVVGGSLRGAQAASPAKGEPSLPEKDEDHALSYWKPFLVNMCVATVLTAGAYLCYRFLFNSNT

[10] = tested on: Staphylococcus aureus; test: Antibacterial activity against Staphylococcus aureus RN4220 assessed as reduction in bacterial cell growth incubated for 24 hrs by ELISA; assay type: functional; conditions: RN4220, 24 h; how it was run: as §1
[11] = tested on: Staphylococcus aureus; test: Antibacterial activity against Staphylococcus aureus KCTC209 assessed as reduction in bacterial cell growth incubated for 24 hrs by ELISA; assay type: functional; conditions: KCTC209, 24 h; how it was run: as §1
[12] = tested on: Staphylococcus aureus; test: Antibacterial activity against Staphylococcus aureus KCTC503 assessed as reduction in bacterial cell growth incubated for 24 hrs by ELISA; assay type: functional; conditions: KCTC503, 24 h; how it was run: as §1

Work on `O=C(O)C(Cc1c[nH]c2ccccc12)N1C(=O)/C(=C/c2ccc3cc(OCc4ccccc4Cl)ccc3c2)SC1=S` (configuration not stated) yielded an MIC [1] of 4 µg/mL (≈ 6.68 µM), an MIC [2] of 4 µg/mL (≈ 6.68 µM) and an MIC [3] of 4 µg/mL (≈ 6.68 µM). For the same compound, the MIC [4] was > 64 µg/mL, the MIC [5] was 2 µg/mL (≈ 3.34 µM) and the MIC [6] was 4 µg/mL (≈ 6.68 µM). The MIC [7] was > 64 µg/mL, the MIC [8] was 2 µg/mL (≈ 3.34 µM) and the IC50 [9] was 800 nM. It also gave an MIC [10] of 4 µg/mL (≈ 6.68 µM).
With `Cc1onc(-c2ccccc2)c1C(=O)N[C@@H]1C(=O)N2[C@@H]1SC(C)(C)[C@@H]2C(=O)O` [OXACILLIN] the MIC [1] was 1 µg/mL (≈ 2.49 µM), the MIC [2] was > 64 µg/mL and the MIC [3] was 1 µg/mL (≈ 2.49 µM). The MIC [8] was > 64 µg/mL.
`O=C(O)C(Cc1c[nH]c2ccccc12)N1C(=O)/C(=C/c2cccc(OCc3ccccc3)c2)SC1=S` (configuration not stated) showed an MIC [1] of 8 µg/mL (≈ 15.5 µM), an MIC [11] of 8 µg/mL (≈ 15.5 µM) and an MIC [2] of 8 µg/mL (≈ 15.5 µM). For the same compound, the MIC [3] was 8 µg/mL (≈ 15.5 µM), the MIC [4] was > 64 µg/mL and the MIC [5] was 8 µg/mL (≈ 15.5 µM). For the same compound, the MIC [6] was 8 µg/mL (≈ 15.5 µM), the MIC [7] was > 64 µg/mL and the MIC [8] was 8 µg/mL (≈ 15.5 µM). For the same compound, the IC50 [9] was 8230 nM, the MIC [12] was 8 µg/mL (≈ 15.5 µM) and the MIC [10] was 4 µg/mL (≈ 7.77 µM).
Work on `COc1cc(/C=C2\SC(=S)N(C(Cc3c[nH]c4ccccc34)C(=O)O)C2=O)ccc1OCc1ccccc1` (configuration not stated) yielded an MIC [1] of 16 µg/mL (≈ 29.4 µM), an MIC [11] of 8 µg/mL (≈ 14.7 µM) and an MIC [2] of 8 µg/mL (≈ 14.7 µM). The MIC [3] was 8 µg/mL (≈ 14.7 µM), the MIC [4] was > 64 µg/mL and the MIC [5] was 8 µg/mL (≈ 14.7 µM). The MIC [6] was 16 µg/mL (≈ 29.4 µM), the MIC [7] was > 64 µg/mL and the MIC [8] was 8 µg/mL (≈ 14.7 µM). It also gave an IC50 [9] of 5770 nM, an MIC [12] of 8 µg/mL (≈ 14.7 µM) and an MIC [10] of 8 µg/mL (≈ 14.7 µM).
Work on `O=C(O)C(Cc1c[nH]c2ccccc12)N1C(=O)/C(=C/c2ccc3cc(OCc4ccccc4)ccc3c2)SC1=S` (configuration not stated) yielded an MIC [1] of 8 µg/mL (≈ 14.2 µM), an MIC [2] of 8 µg/mL (≈ 14.2 µM) and an MIC [3] of 4 µg/mL (≈ 7.08 µM). The MIC [4] was > 64 µg/mL, the MIC [5] was 8 µg/mL (≈ 14.2 µM) and the MIC [6] was 8 µg/mL (≈ 14.2 µM). The MIC [7] was > 64 µg/mL, the MIC [8] was 8 µg/mL (≈ 14.2 µM) and the IC50 [9] was 820 nM. The MIC [10] was 8 µg/mL (≈ 14.2 µM).
In the case of `CCn1cc(C(=O)O)c(=O)c2cc(F)c(N3CCNCC3)cc21` [NORFLOXACIN], the MIC [1] is reported as > 64 µg/mL, the MIC [2] is reported as 4 µg/mL (≈ 12.5 µM) and the MIC [3] is reported as > 64 µg/mL. For the same compound, the MIC [8] was 8 µg/mL (≈ 25.1 µM).
`O=C(O)C(Cc1c[nH]c2ccccc12)N1C(=O)/C(=C/c2cccc(OCc3ccc(Cl)cc3Cl)c2)SC1=S` (configuration not stated) showed an MIC [1] of 4 µg/mL (≈ 6.85 µM), an MIC [11] of 4 µg/mL (≈ 6.85 µM) and an MIC [2] of 8 µg/mL (≈ 13.7 µM). The MIC [3] was 4 µg/mL (≈ 6.85 µM), the MIC [4] was > 64 µg/mL and the MIC [5] was 4 µg/mL (≈ 6.85 µM). The MIC [6] was 8 µg/mL (≈ 13.7 µM), the MIC [7] was > 64 µg/mL and the MIC [8] was 8 µg/mL (≈ 13.7 µM). For the same compound, the IC50 [9] was 1700 nM, the MIC [12] was 8 µg/mL (≈ 13.7 µM) and the MIC [10] was 4 µg/mL (≈ 6.85 µM).
With `O=C(O)CN1C(=O)/C(=C/c2ccc3cc(OCc4ccc(F)cc4)ccc3c2)SC1=S` the MIC [1] was 4 µg/mL (≈ 8.82 µM), the MIC [2] was 2 µg/mL (≈ 4.41 µM) and the MIC [3] was 4 µg/mL (≈ 8.82 µM). The MIC [4] was > 64 µg/mL, the MIC [6] was > 64 µg/mL and the MIC [7] was > 64 µg/mL. It also gave an MIC [8] of 4 µg/mL (≈ 8.82 µM), an MIC [12] of 4 µg/mL (≈ 8.82 µM) and an MIC [10] of 4 µg/mL (≈ 8.82 µM).
In the case of `O=C(O)C(Cc1c[nH]c2ccccc12)N1C(=O)/C(=C/c2ccc(OCc3ccccc3)cc2)SC1=S` (configuration not stated), the MIC [1] is reported as 8 µg/mL (≈ 15.5 µM), the MIC [11] is reported as 8 µg/mL (≈ 15.5 µM) and the MIC [2] is reported as 8 µg/mL (≈ 15.5 µM). The MIC [3] was 8 µg/mL (≈ 15.5 µM), the MIC [4] was > 64 µg/mL and the MIC [5] was 4 µg/mL (≈ 7.77 µM). The MIC [6] was 8 µg/mL (≈ 15.5 µM), the MIC [7] was > 64 µg/mL and the MIC [8] was 8 µg/mL (≈ 15.5 µM). It also gave an IC50 [9] of 5520 nM, an MIC [12] of 8 µg/mL (≈ 15.5 µM) and an MIC [10] of 4 µg/mL (≈ 7.77 µM).
With `O=C(O)C(Cc1c[nH]c2ccccc12)N1C(=O)/C(=C/c2ccc(OCc3ccc(Cl)cc3)cc2)SC1=S` (configuration not stated) the MIC [1] was 4 µg/mL (≈ 7.29 µM), the MIC [11] was 4 µg/mL (≈ 7.29 µM) and the MIC [2] was 4 µg/mL (≈ 7.29 µM). For the same compound, the MIC [3] was 4 µg/mL (≈ 7.29 µM), the MIC [4] was > 64 µg/mL and the MIC [5] was 2 µg/mL (≈ 3.64 µM). For the same compound, the MIC [6] was 4 µg/mL (≈ 7.29 µM), the MIC [7] was > 64 µg/mL and the MIC [8] was 4 µg/mL (≈ 7.29 µM). It also gave an IC50 [9] of 2440 nM, an MIC [12] of 4 µg/mL (≈ 7.29 µM) and an MIC [10] of 2 µg/mL (≈ 3.64 µM).
With `COc1c(N2C[C@@H]3CCCN[C@@H]3C2)c(F)cc2c(=O)c(C(=O)O)cn(C3CC3)c12` [MOXIFLOXACIN] the MIC [1] was 4 µg/mL (≈ 9.96 µM), the MIC [5] was 0.25 µg/mL (≈ 0.623 µM) and the MIC [7] was 0.5 µg/mL (≈ 1.25 µM). For the same compound, the MIC [12] was 2 µg/mL (≈ 4.98 µM) and the MIC [10] was 0.25 µg/mL (≈ 0.623 µM).
